≈ marks a conversion by molar mass, not a printed value.
Assays:
Escherichia coli = test: Antibacterial activity against Escherichia coli after 18 to 22 hrs by […]; type: functional
Proteus vulgaris = test: Antibacterial activity against Proteus vulgaris after 18 to 22 hrs by […]; type: functional
Klebsiella aerogenes = test: Antibacterial activity against Enterobacter aerogenes after 18 to 22 hrs by […]; type: functional
Klebsiella pneumoniae = test: Antibacterial activity against Klebsiella pneumoniae after 18 to 22 hrs by […]; type: functional
Staphylococcus aureus = test: Antibacterial activity against Staphylococcus aureus after 18 to 22 hrs by […]; type: functional
Staphylococcus warneri = test: Antibacterial activity against Staphylococcus warneri after 18 to 22 hrs by […]; type: functional
Streptococcus pyogenes = test: Antibacterial activity against Streptococcus pyogenes after 18 to 22 hrs by […]; type: functional
Enterococcus faecalis = test: Antibacterial activity against Enterococcus faecalis after 18 to 22 hrs by […]; type: functional
Candida albicans = test: Antifungal activity against 10 strains of Candida albicans after 24 hrs by […]; type: functional
Pichia kudriavzevii = test: Antifungal activity against 3 strains of Candida krusei after 24 hrs by […]; type: functional
Candida parapsilosis = test: Antifungal activity against 4 strains of Candida parapsilosis after 24 hrs by […]; type: functional; conditions: Lodderomyces parapsilosis
[Candida] sake = Antifungal activity against 2 strains of Candida sake after 24 hrs by […]; type: functional; conditions: Fermentozyma sake
Nakaseomyces glabratus = test: Antifungal activity against 4 strains of Candida glabrata after 24 hrs by […]; type: functional
Candida tropicalis = test: Antifungal activity against 4 strains of Candida tropicalis after 24 hrs by […]; type: functional
HEp-2 [1] = test: Antiproliferative activity against human Hep2 cells assessed as cell survival fraction after 24 hrs by MTT assay; type: cell-based; conditions: HEp-2, 24 h
How it was run: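 Hep2 laryngeal carcinoma cells seeded in triplicate at 1 × 10^5/well in serum-free DMEM. Exposed 24 h at 37 °C, 5% CO2, to six concentrations ([…]); DMSO ≤0.5%. MTT reagent added for 2 h at 37 °C, then detergent for 2 h at room temperature in the dark. OD550 minus OD650 read. EC50 from ≥3 independent experiments.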

[2] = Antiproliferative activity against human Hep2 cells assessed as cell survival fraction at 100 ug/mL after 24 hrs by MTT assay; type: cell-based; conditions: HEp-2 cells, read-out: Survival
How it was run: (§1)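 Hep2 (human laryngeal carcinoma) cells maintained in DMEM + 10% FBS + 1% pen/strep, 37 °C, 5% CO2. Seeded in triplicate at 1 × 10^5/well in serum-free medium and exposed 24 h at 37 °C to six compound concentrations (100–0.05). DMSO stock diluted in medium, final DMSO ≤0.5%. MTT reagent added for 2 h at 37 °C, then detergent for 2 h at RT in the dark. Read as OD550 minus OD650.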

[3] = Antiproliferative activity against human Hep2 cells assessed as cell survival fraction at 50 ug/mL after 24 hrs by MTT assay; type: cell-based; conditions: HEp-2 cells, read-out: Survival; how it was run: as §1
[4] = Antiproliferative activity against human Hep2 cells assessed as cell survival fraction at 10 ug/mL after 24 hrs by MTT assay; type: cell-based; conditions: HEp-2 cells, read-out: Survival; how it was run: as §1
[5] = Antiproliferative activity against human Hep2 cells assessed as cell survival fraction at 5 ug/mL after 24 hrs by MTT assay; type: cell-based; conditions: HEp-2 cells, read-out: Survival; how it was run: as §1
[6] = Antiproliferative activity against human Hep2 cells assessed as cell survival fraction at 0.5 ug/mL after 24 hrs by MTT assay; type: cell-based; conditions: HEp-2 cells, read-out: Survival; how it was run: as §1
[7] = Antiproliferative activity against human Hep2 cells assessed as cell survival fraction at 0.05 ug/mL after 24 hrs by MTT assay; type: cell-based; conditions: HEp-2 cells, read-out: Survival; how it was run: as §1
HEp-2 [8] = test: Cytotoxicity against human Hep2 cells assessed as cell survival fraction after 24 hrs by trypan blue exclusion method; type: cell-based; conditions: HEp-2, 24 h
How it was run: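 Hep2 cells in DMEM with 10% FBS and 1% penicillin-streptomycin, at 37 °C, 5% CO2, grown to 60–70% confluency. Seeded at 1 × 10^5/mL and exposed 24 h to six concentrations ([…]); DMSO ≤0.5%. Controls were cells alone, cells with DMSO, and 1 mM nitroprusside. Scraped cells mixed 1:1 with 0.4% trypan blue; blue cells counted as dead by hemocytometer, two operators. EC50 from ≥3 independent experiments.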

[9] = Cytotoxicity against human Hep2 cells assessed as cell survival fraction at 100 ug/mL after 24 hrs by trypan blue exclusion method; type: cell-based; conditions: HEp-2 cells, read-out: Survival
How it was run: (§2)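 Hep2 cells grown in DMEM + 10% FBS + 1% pen/strep at 37 °C, 5% CO2, used at 60–70% confluency. Exponential-phase cells (1 × 10^5/mL) incubated 24 h with six concentrations (100–0.05), final DMSO ≤0.5%. Controls were cells alone or cells + DMSO, with 1 mM sodium nitroprusside as positive control. Cells scraped off, mixed 1:1 with 0.4% trypan blue and counted on a hemocytometer by two operators. Blue cells were scored dead; results given as % viable cells.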

[10] = Cytotoxicity against human Hep2 cells assessed as cell survival fraction at 50 ug/mL after 24 hrs by trypan blue exclusion method; type: cell-based; conditions: HEp-2 cells, read-out: Survival; how it was run: as §2
[11] = Cytotoxicity against human Hep2 cells assessed as cell survival fraction at 10 ug/mL after 24 hrs by trypan blue exclusion method; type: cell-based; conditions: HEp-2 cells, read-out: Survival; how it was run: as §2
[12] = Cytotoxicity against human Hep2 cells assessed as cell survival fraction at 5 ug/mL after 24 hrs by trypan blue exclusion method; type: cell-based; conditions: HEp-2 cells, read-out: Survival; how it was run: as §2
[13] = Cytotoxicity against human Hep2 cells assessed as cell survival fraction at 0.5 ug/mL after 24 hrs by trypan blue exclusion method; type: cell-based; conditions: HEp-2 cells, read-out: Survival; how it was run: as §2
[14] = Cytotoxicity against human Hep2 cells assessed as cell survival fraction at 0.05 ug/mL after 24 hrs by trypan blue exclusion method; type: cell-based; conditions: HEp-2 cells, read-out: Survival; how it was run: as §2

Compound	MIC (Escherichia coli) [µg/mL]	MIC (Candida albicans) [µg/mL]	MIC (Pichia kudriavzevii) [µg/mL]	MIC (Candida parapsilosis) [µg/mL]	MIC ([Candida] sake) [µg/mL]	MIC (Nakaseomyces glabratus) [µg/mL]	MIC (Candida tropicalis) [µg/mL]	EC50 (HEp-2 [1]) [µg/mL]	viability at 24 h, 100 ug/mL [2] [%]	viability at 24 h, 50 ug/mL [3] [%]	viability at 24 h, 10 ug/mL [4] [%]	viability at 24 h, 5 ug/mL [5] [%]	viability at 24 h, 0.5 ug/mL [6] [%]	viability at 24 h, 0.05 ug/mL [7] [%]	viability at 24 h, 100 ug/mL [9] [%]	viability at 24 h, 50 ug/mL [10] [%]	viability at 24 h, 10 ug/mL [11] [%]	viability at 24 h, 5 ug/mL [12] [%]	viability at 24 h, 0.5 ug/mL [13] [%]	viability at 24 h, 0.05 ug/mL [14] [%]	also measured
CC1CCC/C1=N\Nc1nc(-c2ccc(I)cc2)cs1 (stereo not drawn)	32 (≈ 80.5 µM)	0.25 (≈ 0.629 µM)	2 (≈ 5.03 µM)	2 (≈ 5.03 µM)	32 (≈ 80.5 µM)	2 (≈ 5.03 µM)	0.5 (≈ 1.26 µM)	30 (≈ 75.5 µM)	6	12	36	60	90	100	0	0	70	67	89	92	MIC (Proteus vulgaris): 32 µg/mL (≈ 80.5 µM); MIC (Klebsiella aerogenes): > 128 µg/mL; MIC (Klebsiella pneumoniae): > 128 µg/mL; MIC (Staphylococcus aureus): 32 µg/mL (≈ 80.5 µM); MIC (Staphylococcus warneri): 32 µg/mL (≈ 80.5 µM); MIC (Streptococcus pyogenes): 8 µg/mL (≈ 20.1 µM); MIC (Enterococcus faecalis): 32 µg/mL (≈ 80.5 µM); EC50 (HEp-2 [8]): 30 µg/mL (≈ 75.5 µM)
Clc1ccccc1C(c1ccccc1)(c1ccccc1)n1ccnc1 [CLOTRIMAZOLE]		2 (≈ 5.8 µM)	2 (≈ 5.8 µM)	0.5 (≈ 1.45 µM)	2 (≈ 5.8 µM)	0.25 (≈ 0.725 µM)	1 (≈ 2.9 µM)	48 (≈ 139 µM)	20	32	70	82	85	100	10	20	68	70	87	100	EC50 (HEp-2 [8]): 40 µg/mL (≈ 116 µM)
C/C(=N\Nc1nc(-c2ccc(I)cc2)cs1)c1ccncc1	16 (≈ 38.1 µM)	0.25 (≈ 0.595 µM)	2 (≈ 4.76 µM)	2 (≈ 4.76 µM)	4 (≈ 9.52 µM)	2 (≈ 4.76 µM)	0.5 (≈ 1.19 µM)	25 (≈ 59.5 µM)	0	10	35	58	95	95	0	37	30	66	85	90	MIC (Proteus vulgaris): 16 µg/mL (≈ 38.1 µM); MIC (Klebsiella aerogenes): > 128 µg/mL; MIC (Klebsiella pneumoniae): > 128 µg/mL; MIC (Staphylococcus aureus): 8 µg/mL (≈ 19 µM); MIC (Staphylococcus warneri): 8 µg/mL (≈ 19 µM); MIC (Streptococcus pyogenes): 4 µg/mL (≈ 9.52 µM); MIC (Enterococcus faecalis): 4 µg/mL (≈ 9.52 µM); EC50 (HEp-2 [8]): 30 µg/mL (≈ 71.4 µM)
CCC(CC)=NNc1nc(-c2ccc(I)cc2)cs1	32 (≈ 83.1 µM)	0.25 (≈ 0.649 µM)	256 (≈ 664 µM)	2 (≈ 5.19 µM)	256 (≈ 664 µM)	2 (≈ 5.19 µM)	0.5 (≈ 1.3 µM)	50 (≈ 130 µM)	10	45	90	90	92	95	58	63	67	80	85	92	MIC (Proteus vulgaris): 32 µg/mL (≈ 83.1 µM); MIC (Klebsiella aerogenes): 16 µg/mL (≈ 41.5 µM); MIC (Klebsiella pneumoniae): 16 µg/mL (≈ 41.5 µM); MIC (Staphylococcus aureus): > 128 µg/mL; MIC (Staphylococcus warneri): 32 µg/mL (≈ 83.1 µM); MIC (Streptococcus pyogenes): 32 µg/mL (≈ 83.1 µM); MIC (Enterococcus faecalis): 32 µg/mL (≈ 83.1 µM)

Source: ChEMBL document CHEMBL2034842, “Synthesis, anti-Candida activity, and cytotoxicity of new (4-(4-iodophenyl)thiazol-2-yl)hydrazine derivatives” (Eur J Med Chem, 2012)
